Measurements reported in publication PMC9104225 (ACS chemical biology, 2021).
Residues, ends and D or L forms follow the SMILES beside them. *: point of attachment. AMC = Cc1cc(=O)oc2cc(N*)ccc12; Cbz = O=C(OCc1ccccc1)*

Experiments:
cathepsin B [1] = molecular target: T1, cathepsin B (Homo sapiens, UniProt P07858); experiment: pH profile of cathepsin B activity with peptide-AMC substrates; assay type: biochemical; conditions: substrate 60 μM, pH 2 to 9
Procedure, shortened: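 Activated cathepsin B (0.04 ng/μL) was run with 60 μM of each peptide-AMC substrate. Buffers were 50 mM citrate phosphate at pH 2.2–7.4 in 0.4-unit steps plus pH 7.2, and 50 mM Tris-HCl at pH 7.4–9.0. Assays ran at 25 °C with ex360/em460. Activity was taken as RFU/sec, the highest slope over 10 consecutive readings. Results are mean ± SEM, n=3.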

Cathepsin L [2] = molecular target: T2, Cathepsin L (Homo sapiens, UniProt P07711); experiment: Specificity of peptide-AMC substrates: cleavage by cathepsin L; assay type: biochemical
Cathepsin V [3] = molecular target: T3, Cathepsin V (Homo sapiens, UniProt O60911); experiment: Specificity of peptide-AMC substrates: cleavage by cathepsin V; assay type: biochemical
cathepsin B [4] = molecular target: T1, cathepsin B; experiment: Cathepsin B inhibition, fluorogenic assay with Z-Phe-Arg-AMC substrate; assay type: biochemical; conditions: for reduction of cathepsin B activity with Z-Phe-Arg-AMC as substrate: 64 nM inhibitor; for Ki: irreversible inhibitor KI, mean ± SD
Cathepsin C = Cathepsin C (Homo sapiens, UniProt P53634); experiment: Specificity of inhibitors: cathepsin C activity with Gly-Arg-AMC; assay type: biochemical; conditions: for IC50: Cathepsin C, without pre-incubation
Cathepsin H = Cathepsin H (Homo sapiens, UniProt P09668); experiment: Specificity of inhibitors: cathepsin H activity with Arg-AMC; assay type: biochemical
Cathepsin K = molecular target: T4, Cathepsin K (Homo sapiens, UniProt P43235); experiment: Specificity of inhibitors: cathepsin K activity with Z-Phe-Arg-AMC; assay type: biochemical; conditions: for % inhibition: pH 4.6, at 16 μM (16,000 nM) inhibitor
T4 sequence (P43235 115-329): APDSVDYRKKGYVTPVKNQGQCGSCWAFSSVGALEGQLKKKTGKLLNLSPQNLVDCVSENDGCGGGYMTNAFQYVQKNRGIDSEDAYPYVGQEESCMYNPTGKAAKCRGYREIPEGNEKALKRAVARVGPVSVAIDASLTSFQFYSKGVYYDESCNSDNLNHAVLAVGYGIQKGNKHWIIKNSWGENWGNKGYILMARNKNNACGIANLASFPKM

Cathepsin L [5] = molecular target: T2, Cathepsin L; experiment: Specificity of inhibitors: cathepsin L activity with Z-Phe-Arg-AMC; assay type: biochemical; conditions: for IC50: pH 4.6, without pre-incubation
Cathepsin S = Cathepsin S (Homo sapiens, UniProt P25774); experiment: Specificity of inhibitors: cathepsin S activity with Z-Phe-Arg-AMC; assay type: biochemical; conditions: for IC50 / % inhibition: Cathepsin S; for IC50: without pre-incubation; for % inhibition: at 16 μM (16,000 nM) inhibitor
Cathepsin V [6] = molecular target: T3, Cathepsin V; experiment: Specificity of inhibitors: cathepsin V activity with Z-Phe-Arg-AMC; assay type: biochemical; conditions: for IC50: without pre-incubation
Cathepsin X = Cathepsin X (Homo sapiens, UniProt Q9UBR2); assay type: biochemical; conditions: pH 4.6, without pre-incubation
[7] = molecular target: cathepsin B activity in human neuroblastoma cell lysate (Homo sapiens, UniProt P07858); experiment: Cathepsin B activity in neuroblastoma cell homogenate in presence of inhibitors; assay type: biochemical; conditions: 1 μM inhibitor; SHSY5Y homogenate; Z-Arg-Arg-AMC substrate; pH 5.5
Procedure, shortened: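 SHSY5Y cells were grown in 50% MEMalpha/50% F12-K with 10% heat-inactivated FBS at 37 °C under 5% CO2. They were collected in 0.32 M sucrose and freeze-thawed to give homogenate. CA-074-sensitive activity was taken as cathepsin B. Protein was measured by DC assay. Output is nmol AMC/μg/min, mean ± SD, Student's t-test.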

[8] = molecular target: intracellular cathepsin B in SHSY5Y human neuroblastoma cells (Homo sapiens, UniProt P07858); assay type: cell-based; conditions: 50 μM, 6 hrs
Procedure, shortened: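 Intact SHSY5Y cells were treated with test compound for 6 h at 37 °C. They were washed 3× in PBS, homogenised in 0.32 M sucrose and freeze-thawed. Cathepsin B activity was taken as the CA-074-sensitive fraction, normalised to DC-assay protein. Output is nmol AMC/μg/min, mean + SD, n=6, t-test.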

[9] = cathepsin B, pH 4.6, without preincubation, Z-Phe-Arg-AMC 40 μM
[10] = cathepsin B, pH 7.2, without preincubation, Z-Phe-Arg-AMC 40 μM
[11] = pH not stated in the sentence for Z-Glu-Lys-AMC, pH 4.6 for Z-Phe-Arg-AMC

Cathepsin H, sequence (P09668 116-335 limits assumed, other chains not shown): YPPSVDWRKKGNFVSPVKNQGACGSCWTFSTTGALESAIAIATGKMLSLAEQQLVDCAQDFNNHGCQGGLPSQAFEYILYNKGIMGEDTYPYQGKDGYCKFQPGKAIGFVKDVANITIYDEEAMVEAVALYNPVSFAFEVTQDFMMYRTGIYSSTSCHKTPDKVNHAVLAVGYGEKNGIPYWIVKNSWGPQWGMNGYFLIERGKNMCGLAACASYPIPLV
Cathepsin S, sequence (P25774 115-331): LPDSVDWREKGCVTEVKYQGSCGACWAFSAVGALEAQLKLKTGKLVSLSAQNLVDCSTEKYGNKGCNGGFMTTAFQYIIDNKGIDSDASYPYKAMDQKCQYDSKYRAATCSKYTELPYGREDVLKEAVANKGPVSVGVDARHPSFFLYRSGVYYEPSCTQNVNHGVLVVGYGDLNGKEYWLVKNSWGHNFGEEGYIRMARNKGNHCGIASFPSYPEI
T2 sequence (P07711 114-333): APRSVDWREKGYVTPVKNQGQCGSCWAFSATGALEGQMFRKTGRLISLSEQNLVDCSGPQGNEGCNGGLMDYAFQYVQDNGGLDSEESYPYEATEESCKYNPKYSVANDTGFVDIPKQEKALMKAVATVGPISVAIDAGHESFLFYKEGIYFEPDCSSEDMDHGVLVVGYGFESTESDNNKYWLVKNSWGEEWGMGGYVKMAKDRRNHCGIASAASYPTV
T3 sequence (O60911 114-334): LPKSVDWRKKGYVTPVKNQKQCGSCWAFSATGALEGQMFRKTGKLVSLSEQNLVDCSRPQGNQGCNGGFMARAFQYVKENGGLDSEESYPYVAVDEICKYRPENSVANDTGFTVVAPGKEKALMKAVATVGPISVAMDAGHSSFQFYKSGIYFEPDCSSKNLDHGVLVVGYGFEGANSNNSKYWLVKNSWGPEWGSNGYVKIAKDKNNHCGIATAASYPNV
Cathepsin C, sequence (P53634 25-134 limits assumed): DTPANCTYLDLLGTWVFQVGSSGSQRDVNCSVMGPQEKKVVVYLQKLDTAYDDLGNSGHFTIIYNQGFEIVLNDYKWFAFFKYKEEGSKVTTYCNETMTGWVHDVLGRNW
Cathepsin C, sequence (P53634 231-394 limits assumed): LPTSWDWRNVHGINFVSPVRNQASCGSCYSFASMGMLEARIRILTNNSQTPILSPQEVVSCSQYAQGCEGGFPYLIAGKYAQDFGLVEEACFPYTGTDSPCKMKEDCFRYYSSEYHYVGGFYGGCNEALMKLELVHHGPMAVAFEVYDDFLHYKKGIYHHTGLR
Cathepsin C, sequence (P53634 395-463 limits assumed): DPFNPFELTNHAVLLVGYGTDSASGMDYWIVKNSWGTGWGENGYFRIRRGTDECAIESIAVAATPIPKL
Cathepsin X, sequence (Q9UBR2 62-303): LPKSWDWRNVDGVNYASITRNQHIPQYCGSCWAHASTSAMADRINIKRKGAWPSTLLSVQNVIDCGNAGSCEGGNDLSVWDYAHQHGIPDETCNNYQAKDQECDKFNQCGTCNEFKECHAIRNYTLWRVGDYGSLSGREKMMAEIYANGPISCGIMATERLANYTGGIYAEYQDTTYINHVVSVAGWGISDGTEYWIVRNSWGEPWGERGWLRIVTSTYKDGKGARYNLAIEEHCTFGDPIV

Structure (SMILES) | pH of maximal (optimal) hydrolysis by cathepsin B (cathepsin B [1]) [pH] | kinact/KI (cathepsin B [4]; cathepsin B, pH 4.6) [M⁻¹ s⁻¹] | Ki (cathepsin B [4]; cathepsin B, pH 4.6) [µM] | IC50 (cathepsin B [4]; [9]) [µM] | kinact/KI (cathepsin B [4]; cathepsin B, pH 7.2) [M⁻¹ s⁻¹] | Ki (cathepsin B [4]; cathepsin B, pH 7.2) [µM] | IC50 (cathepsin B [4]; [10]) [µM] | IC50 (Cathepsin C; pH 4.6) [µM] | IC50 (Cathepsin C; pH 7.2) [µM] | fold more potent for cathepsin B than cathepsin C (IC50) (Cathepsin C; pH 7.2) [fold] | IC50 (Cathepsin H; pH 4.6, without pre-incubation) [µM] | IC50 (Cathepsin H; pH 7.2, without pre-incubation) [µM] | % inhibition (Cathepsin K) | IC50 (Cathepsin K; pH 4.6, without pre-incubation) [µM] | IC50 (Cathepsin K; pH 7.2, without pre-incubation) [µM] | IC50 (Cathepsin L [5]) [µM] | IC50 (Cathepsin S; pH 4.6) [µM] | IC50 (Cathepsin S; pH 7.2) [µM] | IC50 (Cathepsin V [6]; Cathepsin V, pH 7.2) [µM] | IC50 (Cathepsin X) [µM] | also measured
Cc1cc(=O)oc2cc(NC(=O)[C@H](CCCCN)NC(=O)[C@H](CCCNC(=N)N)NC(=O)OCc3ccccc3)ccc12 [Z-Arg-Lys-AMC] (Cbz-Arg-Lys-{AMC}) | 7.8 |  |  |  |  |  |  |  |  |  |  |  |  |  |  |  |  |  |  |  | substrate activity for cathepsin L (Cathepsin L [2]; pH 7.2): no activity; substrate activity for cathepsin V (Cathepsin V [3]; pH 7.2): no activity
Cc1cccc(C)c1C(=O)OCC(=O)[C@H](CCCCN)NC(=O)[C@H](CCCN=C(N)N)NC(=O)OCc1ccccc1 [Z-Arg-Lys-AOMK] |  | 1800 | 15 | 1.5 | 110000 | 0.13 ± 0.05 | 0.02 ± 0.0083 | > 16 | 0.85 | 43 | > 16 | > 16 | no inhibition | > 16 | > 16 | > 16 | > 16 | 2.2 | 0.44 | > 16 | reduction of cathepsin B activity with Z-Phe-Arg-AMC as substrate (cathepsin B [4]; pH 4.6): 5%; reduction of cathepsin B activity with Z-Phe-Arg-AMC as substrate (cathepsin B [4]; pH 7.2): 93%; IC50 (cathepsin B [4]; cathepsin B, pH 6.8): 0.022 µM; fold greater potency at pH 7.2 compared to pH 4.6 (KI values) (cathepsin B [4]; cathepsin B, ratio of KI at pH 4.6 and pH 7.2): 115 fold; inhibition at 16 μM (Cathepsin H; pH 4.6, at 16 μM inhibitor): no inhibition; fold more potent for cathepsin B than cathepsin S (IC50) (Cathepsin S; pH 7.2): 110 fold; fold more potent for cathepsin B than cathepsin V (IC50) (Cathepsin V [6]; pH 7.2): 22 fold; inhibition of proteolytic (cathepsin B) activity in cell lysate [7]: completely inhibited; cell permeability [8]: cell permeable
Cc1cc(=O)oc2cc(NC(=O)C(CCCN=C(N)N)NC(=O)C(Cc3ccccc3)NC(=O)OCc3ccccc3)ccc12 (stereo not drawn) [Z-Phe-Arg-AMC, reference compound] (Cbz-Phe-Arg-{AMC}; configuration not given here) |  |  |  |  |  |  |  |  |  |  |  |  |  |  |  |  |  |  |  |  | substrate activity for cathepsin L (Cathepsin L [2]; [11]): cleaved; substrate activity for cathepsin V (Cathepsin V [3]; [11]): cleaved
CCCNC(=O)[C@H]1O[C@@H]1C(=O)N[C@H](C(=O)N1CCC[C@H]1C(=O)O)[C@@H](C)CC [CA-074, reference compound] |  |  |  |  |  |  |  |  |  |  |  |  |  |  |  |  |  |  |  |  | inhibition of proteolytic (cathepsin B) activity in cell lysate [7]: completely inhibited

Second part, led by results:

pH of maximal (optimal) hydrolysis by cathepsin B (cathepsin B [1]) [pH] | kinact/KI (cathepsin B [4]; cathepsin B, pH 4.6) [M⁻¹ s⁻¹] | Ki (cathepsin B [4]; cathepsin B, pH 4.6) [µM] | IC50 (cathepsin B [4]; [9]) [µM] | kinact/KI (cathepsin B [4]; cathepsin B, pH 7.2) [M⁻¹ s⁻¹] | Ki (cathepsin B [4]; cathepsin B, pH 7.2) [µM] | IC50 (cathepsin B [4]; [10]) [µM] | IC50 (Cathepsin C; pH 4.6) [µM] | IC50 (Cathepsin C; pH 7.2) [µM] | fold more potent for cathepsin B than cathepsin C (IC50) (Cathepsin C; pH 7.2) [fold] | IC50 (Cathepsin H; pH 4.6, without pre-incubation) [µM] | IC50 (Cathepsin H; pH 7.2, without pre-incubation) [µM] | % inhibition (Cathepsin K) | IC50 (Cathepsin K; pH 4.6, without pre-incubation) [µM] | IC50 (Cathepsin K; pH 7.2, without pre-incubation) [µM] | IC50 (Cathepsin L [5]) [µM] | IC50 (Cathepsin S; pH 4.6) [µM] | IC50 (Cathepsin S; pH 7.2) [µM] | IC50 (Cathepsin V [6]; Cathepsin V, pH 7.2) [µM] | IC50 (Cathepsin X) [µM] | Structure (SMILES) | also measured
 | 2000 | 7.9 | 1.1 | 8200 | 2.3 | 0.32 ± 0.045 | 8.6 | 12 | 38 | > 16 | > 16 | 10% | > 16 | > 16 | > 16 | > 16 | > 16 | > 16 | > 16 | Cc1cccc(C)c1C(=O)OCC(=O)C(CCCCN)NC(=O)C(CCC(=O)O)NC(=O)OCc1ccccc1 (stereo not drawn) [Z-Glu-Lys-AOMK] | % inhibition (Cathepsin L [5]; pH 4.6, at 16 μM (16,000 nM) inhibitor): 23%; % inhibition (Cathepsin S; pH 4.6): 26%; % inhibition (Cathepsin S; pH 7.2): 30%; IC50 (Cathepsin V [6]; Cathepsin V, pH 4.6): 1.9 µM; % inhibition (Cathepsin V [6]; Cathepsin V, pH 7.2, at 16 μM (16,000 nM) inhibitor): 10%
4.6 |  |  |  |  |  |  |  |  |  |  |  |  |  |  |  |  |  |  |  | Cc1cc(=O)oc2cc(NC(=O)[C@H](CCCCN)NC(=O)[C@H](CCC(=O)O)NC(=O)OCc3ccccc3)ccc12 [Z-Glu-Lys-AMC] (Cbz-Glu-Lys-{AMC}) | substrate activity for cathepsin L (Cathepsin L [2]; [11]): no activity; substrate activity for cathepsin V (Cathepsin V [3]; [11]): no activity
